The text below walks through data of ChEMBL document CHEMBL1135785, “N-[(2-Sulfo)-9-fluorenylmethoxycarbonyl](3)-gentamicin C(1) is a long-acting prodrug derivative” (J Med Chem, 2002).

The structures appear in SMILES notation. A value given as a limit tells only on which side of the number the result lay.

The nature of data set [1]: Half life after i.v. administration to rat. The note with it: in vivo, iv. The data set is classed as ADME, organism-based. A digest of the protocol:
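Rats (n = 4 per group) received 1 μmol/rat intravenously in 0.2 mL PBS, pH 7.4. Tail blood was sampled at several time points. Immunoreactive gentamicin was measured by fluorescence polarization immunoassay, with each point the mean of four rats. Circulating half-life was taken from the decline phase.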

Data set [2] has as its target T1, Albumin (Homo sapiens, UniProt P02768). The data set is described as follows: The compound was evaluated for pharmacokinetic parameters Serum albumin associating affinity.
Data set [3] addresses T1, Albumin. In words: Evaluated for inhibition of Serum albumin evoked PNPA hydrolysis in presence of 3.0 M of FMS. The data set is classed as functional. In outline:
(§1)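 Human serum albumin (11.4 μM) in 0.05 M HEPES, pH 6.7, was preincubated for 10 min with or without increasing concentrations of each FMS-gentamicin conjugate. PNPA was then added to a final 1 mM. Absorbance at 410 nm was read 60 min later, and IC50 was calculated for inhibition of HSA-evoked PNPA hydrolysis.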

Data set [4] deals with T1, Albumin. In words: The compound was evaluated for albumin associating affinity along with 1.3 M of FMS. In outline:
(§2)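 Albumin affinity was inferred from the PNPA esterase assay. HSA (11.4 μM, 0.05 M HEPES, pH 6.7) was preincubated 10 min with graded conjugate concentrations, then given 1 mM PNPA (final). A410 was read at 60 min. The resulting IC50 values were converted to Kd estimates.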

Data set [5] is described as follows: Half life for hydrolysis of the compound. The format is ADME. In outline:
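Conjugate was incubated in 0.1 M NaHCO3, pH 8.5, at 37 °C. Aliquots were withdrawn over time and assayed with TNBS for the appearance of free amino groups to give the FMS hydrolysis half-life.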

Data set [6] deals with T1, Albumin. In words: Evaluated for inhibition of Serum albumin evoked PNPA hydrolysis in presence of 2.1 M of FMS. The data set is classed as functional. A digest of the protocol:
as §1

The subject of data set [7] is Escherichia coli. In words: The compound was evaluated for its ability to inhibit replication of Escherichia coli. The data set is classed as functional, organism-based. A digest of the protocol:
(§3)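 Antibacterial potency was measured as inhibition of Escherichia coli replication, expressed as half-maximal inhibitory concentration and as percent of native gentamicin activity.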

Data set [8] can be described thus: The compound was evaluated for pharmacokinetic parameters HSA associating affinity. The data set is classed as ADME. The note with it: human. A digest of the protocol:
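Human serum albumin (11.4 μM) in 0.05 M HEPES, pH 6.7, preincubated 10 min with or without rising conjugate concentrations. p-Nitrophenyl acetate (PNPA) then added to 1 mM final. Absorbance read at 410 nm 60 min later. IC50 calculated for inhibition of HSA-evoked PNPA hydrolysis, then converted to Kd estimates. FMS-L-serine served as internal standard.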

In data set [9] the target is T1, Albumin. The data set is described as follows: The compound was evaluated for albumin associating affinity 0.7 M of FMS. A digest of the protocol:
as §2

Data set [10] deals with T1, Albumin. In words: Evaluated for inhibition of Serum albumin evoked PNPA hydrolysis in presence of 0.7 M of FMS. The data set is classed as functional. In outline:
as §1

In data set [11] the target is T1, Albumin. The data set is described as follows: The compound was evaluated for albumin associating affinity along with 2.1 M of FMS. A digest of the protocol: as §2
Data set [12] addresses T1, Albumin. The data set is described as follows: Evaluated for inhibition of Serum albumin evoked PNPA hydrolysis in presence of 1.3 M of FMS. The format is functional. In outline: as §1
Data set [13] addresses T1, Albumin. The data set is described as follows: The compound was evaluated for albumin associating affinity along with 3.0 M of FMS. A digest of the protocol: as §2
Data set [14] deals with Escherichia coli. In words: Potency for its ability to inhibit replication of Escherichia coli. The format is functional. A digest of the protocol:
as §3

T1 sequence (P02768 whole entry): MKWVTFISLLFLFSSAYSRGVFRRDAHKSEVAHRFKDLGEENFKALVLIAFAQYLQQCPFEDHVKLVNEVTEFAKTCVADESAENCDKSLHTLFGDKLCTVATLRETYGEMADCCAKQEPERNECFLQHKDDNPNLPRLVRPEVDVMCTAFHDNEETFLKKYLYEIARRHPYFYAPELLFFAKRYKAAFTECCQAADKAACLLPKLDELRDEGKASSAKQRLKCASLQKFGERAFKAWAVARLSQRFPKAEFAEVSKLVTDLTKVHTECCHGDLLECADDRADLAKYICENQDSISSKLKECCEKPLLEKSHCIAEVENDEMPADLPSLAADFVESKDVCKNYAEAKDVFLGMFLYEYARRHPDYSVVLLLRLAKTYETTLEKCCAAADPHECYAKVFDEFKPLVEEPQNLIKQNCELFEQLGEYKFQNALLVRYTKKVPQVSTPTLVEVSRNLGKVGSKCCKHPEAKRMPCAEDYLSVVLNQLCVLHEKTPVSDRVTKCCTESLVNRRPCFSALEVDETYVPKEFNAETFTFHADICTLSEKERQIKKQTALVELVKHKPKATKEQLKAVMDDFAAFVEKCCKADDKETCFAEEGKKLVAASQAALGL

As for `CNC(C)[C@H]1CCC(N)[C@@H](O[C@@H]2C(N)C[C@@H](NC(=O)OCC3c4ccccc4-c4ccc(S(=O)(=O)O)cc43)C(O[C@H]3OC[C@](C)(O)C(NC)[C@@H]3O)[C@@H]2O)O1` (stereo partly specified), in [1], the half-life (commonly how long it takes for the measured level to halve) was 78 min. The Kd – broadly, a measure of binding affinity in units of concentration – at Albumin [2] turned out to be 20 µM.
Turning to `CNC(C)[C@H]1CCC(NC(=O)OCC2c3ccccc3-c3ccc(S(=O)(=O)O)cc32)[C@@H](O[C@@H]2C(NC(=O)OCC3c4ccccc4-c4ccc(S(=O)(=O)O)cc43)C[C@@H](NC(=O)OCC3c4ccccc4-c4ccc(S(=O)(=O)O)cc43)C(O[C@H]3OC[C@](C)(O)C(NC)[C@@H]3O)[C@@H]2O)O1` (stereo partly specified), the 50% inhibitory concentration (IC50) (usually the midpoint of a concentration-inhibition curve) was 19 µM on Albumin [3]; 23 µM at Albumin [6]; 24 µM in the data set with Escherichia coli [7]; 80 µM at Albumin [10]; 43 µM at Albumin [12]. In addition, the Kd amounted to 17.2 µM at Albumin [4], 32 µM on Albumin [9], 9.2 µM at Albumin [11] and 7.6 µM at Albumin [13]. The results for the half-life in data set [5] and in [1] were 480 min and 228 min, respectively. In data set [8], the Ka was 131000 M⁻¹. The compound also returned a Potency with Escherichia coli [14] of less than 1%.
`CNC(C)[C@H]1CCC(N)[C@@H](O[C@@H]2C(NC(=O)OCC3c4ccccc4-c4ccc(S(=O)(=O)O)cc43)C[C@@H](NC(=O)OCC3c4ccccc4-c4ccc(S(=O)(=O)O)cc43)C(O[C@H]3OC[C@](C)(O)C(NC)[C@@H]3O)[C@@H]2O)O1` (stereo partly specified): the equilibrium dissociation constant (Kd) on Albumin [2] is 9.2 µM. This counts as single-digit micromolar.
